Screening results deposited in PubChem BioAssay by Sanford-Burnham Center for Chemical Genomics.
A selection: hits, their analogues and other compounds. The true share with any hit is near 1.8%.
MT1-MMP act inh – blocks activation of human MT1-MMP; 0.061% of 360,000 active; GFP/RFP ratio change, % at 20 µM; HT1080 RFP-PRO-GFP cells, GFP/RFP ratio fluorescence, overnight; percent of plate control window, DMSO zero; P50281;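 active = GFP/RFP ratio change of at least 30% with cell ATP level not reduced by more than half and red fluorescence within 50% of control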
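Read-out: GFP/RFP fluorescence ratio; Test system: RFP-PRO-GFP reporter HT1080 cells; Compound dosing: single-point 20 µM compound, 1% DMSO; Times: overnight compound exposure at 37 °C.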
SKN-1 inh – blocks SKN-1 activity in C. elegans | 0.49% of 360,000 active | inhibition, % at 21.8 µM | C. elegans VP596 Pgst-4::GFP/RFP ratio, acrylamide-induced, 24 h;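 active = interference check ratio from 0.5 to 1.5 plus GFP to RFP signal ratio inhibition reaching or exceeding a fixed threshold, cut at about 30% in these data, passing the limit was not always enough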
PABP FP inh – blocks human PABP binding to poly(A) RNA; fluorescence polarization; calls only at 35 µM; 1% of 290,000 active;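 also: calls also rest on retests at 20 µM and on dose response follow-up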
PABP1 MLLE inh – blocks PAM2 peptide binding to the PABP1 MLLE domain; P11940; GST-MLLE / FITC-PAM2 fluorescence polarization; inhibition, % at 20 µM; 0.36% of 360,000 active; AID 588489; in the data active = inhibition above about 35%, passing the limit was not always enough;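 also: plate controls were DMSO wells with GST-MLLE for no effect and wells lacking GST-MLLE protein for full effect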
eIF4H FP inh – inhibitors of RNA binding by human eIF4H; Q15056; eIF4H fluorescence polarization binding assay; inhibition, % at 35 µM; 0.94% of 290,000 active; AID 2012;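 also: calls also rest on retests at 20 µM and on dose response follow-up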
* marks the source's active call; other numbers are inactive results; i = inactive; ? = inconclusive; / = no result given; + = active, no number. Unless noted, no rule for the calls is given here.

SMILES | MT1-MMP act inh | SKN-1 inh | PABP FP inh | PABP1 MLLE inh | eIF4H FP inh
COc1ccc(-c2ccc(SCC(=O)Nc3nnc(C)s3)nn2)cc1 | -1 | -8 | + | -7 | 55*
CC(=O)Nc1ccc(S(=O)(=O)NCc2ccc(C(=O)NCc3ccc(Cl)cc3)cc2)cc1 | 10 | -5 | i | -21 | -5
O=C(NC(=S)Nc1ccc(Oc2ccccc2)cc1)c1ccc(Cl)cc1 | 0 | 0 | i | 41* | -1
CN(C(=O)c1ccc(NC(=O)Cc2ccc(NC(=O)C3CCN(C(=O)C4CC4)CC3)cc2)cc1)C1CCCC1 | 0 | 0 | / | 0 | /
COc1ccc(NC(=O)CN2C(=O)S/C(=C/c3cccn3-c3ccc(C(=O)O)cc3)C2=O)cc1 | 0 | 7 | + | 5 | 87*
O=C(CC[C@H]1O[C@@H](n2ccc(=O)[nH]c2=O)[C@H](O)[C@@H]1O)N[C@H](Cc1ccccc1)C(=O)NCc1ccc2c(c1)OCO2 | 6 | -2 | / | 1 | /
CCCNC(=O)C1(C)CCCN(Cc2cc(-c3ccccc3)nn2C)C1 (stereo unspecified) | -4 | -1 | / | 5 | /
C/C(=N\NC(=O)c1cccc(N/N=C(\C)c2ccco2)c1)c1ccco1 | 2 | 1 | + | -19 | 90*
O=C1NC(=S)N/C1=C/c1cccn1-c1ccc([N+](=O)[O-])cc1 | 3 | 7 | + | -6 | 84*
CCN(CC(=O)NCc1ccc(Cl)cc1)CC(=O)Nc1ccc(C(N)=O)cc1 | 6 | 14 | i | 1 | 0.4*
COc1ccc(C(C)C)cc1S(=O)(=O)n1cnc(C)c1 | 2 | 40* | i | 3 | -3
CNC(=O)C1CC(=O)N(CCc2ccccc2)C(=Nc2ccc(OC)cc2)S1 (stereo unspecified) | 0 | -12 | ? | -25 | 7
O=[N+]([O-])c1ccc(NN=C2CCCCC2)c([N+](=O)[O-])c1 | 4 | 6 | / | 14 | /
N#CC1=C(N)C(C#N)(C#N)C(c2cccnc2)C2CN(C(=O)OCc3ccccc3)CC=C12 (stereo unspecified) | -31 | -8 | i | 21 | 66*
O=C(Cn1cc(COc2ccc(Br)cc2[N+](=O)[O-])nn1)c1ccc(O)cc1 | 4 | -11 | / | -8 | /
Cc1ccc(NC(=O)CN2C(=O)S/C(=C\c3cccn3-c3cccc(C(=O)O)c3)C2=O)cc1C | 1 | 13 | + | -4 | 70
CCOc1ccc(/C(O)=C2/C(=O)C(=O)N(c3cc(C)on3)C2c2ccc(C(=O)OC)cc2)cc1 (stereo unspecified) | -6 | -27 | i | 1 | 3
NC(=O)C1=C[C@@H](c2ccc(C(F)(F)F)cc2)C[C@@H](OCc2ccc(CO)cc2)O1 | -1 | 0 | i | 1 | -13
Cc1cc(-c2onc(C)c2C(=O)N/N=C/c2ccccc2)no1 | -3 | 5 | i | -5 | -4
Cc1ccccc1NC(=S)NCc1ccc2c(c1)cc(C)n2C | -5 | 24 | i | -29 | 24
O=C(C1=C[C@@H]2[C@H]3C(=O)N(c4ccccc4Cl)C(=O)[C@H]3[C@@H](C(=O)c3ccc(Cl)cc3)N2C=C1)c1ccccc1 | / | / | i | / | 52*
O=C(CCCN1C(=O)/C(=C/c2ccccc2Cl)SC1=S)NCCCN1CCOCC1 | 3 | -1 | i | 41* | -9
O=C(N/N=C/c1ccc(OC(=O)c2ccc(Br)cc2)cc1)c1ccncc1 | 0 | -15 | i | -6 | 79*
O=C(NCCNC(=O)c1ccccn1)c1ccc(Cl)cc1 | 1 | 6 | i | -1 | -19
O=C(N/N=C/c1sc(=O)n(-c2ccccc2)c1Cl)c1ccccc1 | -12 | -2 | + | -148 | 65*
SMILES | MT1-MMP act inh | SKN-1 inh | PABP FP inh | PABP1 MLLE inh | eIF4H FP inh
O=C(COc1ncnc2ccc(Br)cc12)N1CCOCC1 | 6 | -3 | + | -10 | 1.0*
CCN1C(=O)[C@@H]2[C@@H](c3ccc(SC4CCCCC4)cc3)N3CCC[C@@]3(C(=O)OC)[C@@H]2C1=O | 0 | 0 | / | 40* | /
CC(C)(C)OC(=O)NC(Cc1ccccc1)C(=O)N1CCC(C(=O)NCC(=O)Nc2ccc(F)cc2)CC1 (stereo unspecified) | -4 | 3 | ? | 38* | ?
Cc1ccc(C2(c3ccccc3)NC(=O)N(CC(=O)NCc3ccco3)C2=O)cc1C (stereo unspecified) | 0 | 4 | / | -6 | /
Cc1nnc(SCC(=O)Nc2ccccc2)[nH]c1=O | 4 | -4 | i | 29 | -1
NC1=NC(=O)/C(=C/c2cccc(-c3ccc(S(N)(=O)=O)cc3)c2)S1 | 2 | -14 | + | 1 | 90*
CCn1nc(CCC(=O)O)c2ccccc2c1=O | -6 | 41* | i | 12 | 0
CCC(c1nnnn1Cc1ccco1)N(Cc1cc2cc(C)cc(C)c2[nH]c1=O)CC1CCCO1 (stereo unspecified) | -21 | -18 | i | 1 | 20*
COc1ccc(-c2cc(C(=O)N3CCCC3)c3ccccc3n2)cc1 | 0 | -14 | / | -12 | /
CCOC(=O)COc1cccc2c(=O)n(CC(=O)N3CCCCC3)ccc12 | 2 | 1 | + | 9 | 103*
CC(=O)c1ccc(OCC(=O)OC(C)C(=O)NC2CCCCC2)cc1 (stereo unspecified) | 0 | -18 | / | 4 | /
